Converted amounts (≈) assume the structure as drawn. The source made the active and inactive calls. The rule behind the calls is not given here. Bounds are passed on as bounds.

Usually IC50 stands for the midpoint of a concentration-inhibition curve.

Assay [1] concerns HT-29. The assay is described as follows: Antiproliferative activity against human HT-29 cells after 72 hrs by MTT assay. Type of assay: functional, cell-based. The conditions noted are these: HT-29, 72 h. The method in brief:
(§1)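 HT29 (ATCC HTB-38) in DMEM with 10% heat-inactivated FCS, 0.1% streptomycin/penicillin; 3 × 10^3 cells/well, 24 h at 37 °C, then graded concentrations in fresh medium for 72 h, optionally with bovine liver catalase (100 U/mL). MTT (1 mg/mL in PBS) 1 h, formazan dissolved in DMSO, absorbance 550 nm; IC50 from dose–viability curves; three independent experiments.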

The nature of assay [2]: Antioxidant activity against HNTTM assessed per micromol of radical after 7 hrs by UV spectrophotometry. The class given is functional. Put shortly:
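Polyphenols (2–62 μM, fresh) mixed 1:1 by volume with HNTTM (120 μM) in deoxygenated CHCl3–MeOH (2:1); 7 h at room temperature in the dark, absorbance at 384 nm. Percentage absorbance loss plotted against sample over initial radical micromoles; dose–response curve per sample, EC50 and ARP reported; three independent determinations.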

Assay [3] concerns HT-29. Description: Cell cycle arrest in human HT-29 cells assessed as accumulation at S phase at IC50 after 72 hrs by propidium iodide staining based flow cytometry. The class given is functional. Put shortly: (§2)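 HT29 seeded 87 × 10^3 cells/well, 24 h at 37 °C, treated 72 h; hydroxyurea 1 mM as standard. Trypsinized cells stained in Tris-buffered saline with 50 μg/mL PI, 10 μg/mL DNase-free RNase, 0.1% Igepal CA-630, 1 h at 4 °C dark; flow cytometry at 488 nm; normalized G1/S/G2 percentages, three separate experiments.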

For assay [4], the system named is Radical scavenging activity. The assay is described as follows: Antioxidant activity against DPPH assessed per micromol of radical after 30 mins by UV spectrophotometry. The class given is functional. The method in brief: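 DPPH radical in solution; 30 min at room temperature in the dark, absorbance at 517 nm. Percentage absorbance loss [(1 − A/A0) × 100] plotted against sample amount over initial DPPH concentration; three independent determinations per point.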
For orientation: Loss of DPPH colour is used to gauge radical scavenging.

Assay [5] can be described thus: Antioxidant activity against TNPTM assessed per micromol of radical after 48 hrs by UV spectrophotometry. The class given is functional. The method in brief:
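As for HNTTM but with TNPTM radical, sample range 10–120 μM, 48 h incubation, absorbance at 378 nm; percentage absorbance loss versus sample over initial radical micromoles, dose–response curve, EC50 and ARP; three independent determinations.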

The test system of assay [6] is HT-29. Description: Induction of apoptosis in human HT-29 cells assessed as necrotic cells at IC50 after 72 hrs by annexin V/propidium iodide-based flow cytometry. Type of assay: functional. The method in brief: (§3)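 HT29 seeded, treated 72 h and harvested as for cell cycle; staurosporine 1 μM as control. Annexin+/PI− early apoptotic; annexin+/PI+ and annexin−/PI+ late apoptotic/necrotic; three separate experiments.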
On the technique in general: Flow cytometry measures light scatter and fluorescence of single cells or particles in a stream.

For assay [7], the system named is HT-29. The assay is described as follows: Induction of H2O2 production in human HT-29 cells at 100 ug/ml after 72 hrs by ferrous oxidation xylenol orange assay in presence of catalase. The class given is functional, cell-based.
For assay [8], the system named is HT-29. Description: Induction of H2O2 production in human HT-29 cells at 100 ug/ml after 72 hrs by ferrous oxidation xylenol orange assay. The class given is functional, cell-based.
Assay [9] concerns HT-29. The assay is described as follows: Induction of apoptosis in human HT-29 cells assessed as apoptotic cells at IC50 after 72 hrs by annexin V/propidium iodide-based flow cytometry. The class given is functional. Put shortly: as §3
A short description of assay [10]: Antiproliferative activity against human NCM460 cells after 72 hrs by MTT assay. The class given is cell-based. The note with it: NCM460, 72 h. Put shortly: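 NCM460 normal colon mucosa epithelial cells in M3Base with 10% heat-inactivated FCS plus 2.5 mM D-glucose (5 mM final); 1 × 10^4 cells/well, 24 h at 37 °C, graded concentrations for 72 h. MTT 1 h, DMSO-dissolved formazan read at 550 nm; IC50 from dose–viability curves; three independent experiments.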
Background: Tetrazolium assays rely on reduction of a dye to a coloured formazan, in cell work by metabolically active cells.

The test system of assay [11] is HT-29. Description: Antiproliferative activity against human HT-29 cells after 72 hrs by MTT assay in presence of H2O2 scavenger catalase. The class given is functional, cell-based. The note with it: HT-29, 72 h. Put shortly:
as §1

In assay [12] the test system is HT-29. Description: Cell cycle arrest in human HT-29 cells assessed as reduction of cells at G2 phase at IC50 after 72 hrs by propidium iodide staining based flow cytometry. Type of assay: functional. Put shortly: as §2
In assay [13] the test system is HT-29. The assay is described as follows: Cell cycle arrest in human HT-29 cells assessed as reduction of cells at G1 phase at IC50 after 72 hrs by propidium iodide staining based flow cytometry. The class given is functional. Put shortly: as §2

On to `O=C(OC[C@H]1OC(O)[C@@](O)(COC(=O)c2cc(O)c(O)c(O)c2)[C@@H]1O)c1cc(O)c(O)c(O)c1` (stereo partly specified) [HAMAMELITANNIN], for which the IC50 is 20 µg/mL (≈ 41.3 µM) in the assay on HT-29 [1], more than 100 µg/mL in assay [10] and 13 µg/mL with HT-29 [11]. Also, the EC50 in assay [2] was determined as 71.2 µg/µmol; in assay [4], 27.8 µg/µmol; in [5] it was 116 µg/µmol. Also, the Activity in the assay with HT-29 [3] is 16%; in the assay on HT-29 [6] it was 14%; in the assay on HT-29 [8], “Dose-dependent effect”; in the assay on HT-29 [9] it was 26%. The result in the assay with HT-29 [7] was inactive.

As to `O=C(OC[C@H]1O[C@@H](OC(=O)c2cc(O)c(O)c(O)c2)[C@H](OC(=O)c2cc(O)c(O)c(O)c2)[C@@H](OC(=O)c2cc(O)c(O)c(O)c2)[C@@H]1OC(=O)c1cc(O)c(O)c(O)c1)c1cc(O)c(O)c(O)c1` [PENTAGALLOYL GLUCOSE], the results for the IC50 (in the assay with HT-29 [1]; in assay [10]; with HT-29 [11]) were 28 µg/mL (≈ 29.8 µM), 23 µg/mL (≈ 24.5 µM) and 34 µg/mL, respectively. The EC50 was 54.8 µg/µmol in [2], 23.8 µg/µmol in assay [4] and 2400 µg/µmol in [5]. Moreover, the Activity is 8% in the assay with HT-29 [3], 5% in the assay on HT-29 [6], “Dose-dependent effect” in the assay on HT-29 [8] and 11% in the assay with HT-29 [9]. The result in the assay on HT-29 [12] and in the assay on HT-29 [13] was Active. In the assay with HT-29 [7], the result was inactive.

Consider `O=C(O[C@@H]1Cc2c(O)cc(O)cc2O[C@@H]1c1cc(O)c(O)c(O)c1)c1cc(O)c(O)c(O)c1`, for which the outcome in the assay on HT-29 [7] was inactive. Moreover, the Activity entry in the assay on HT-29 [8] is “Dose-dependent effect”.

(Values after ChEMBL document CHEMBL1949651, “Hamamelitannin from witch hazel (Hamamelis virginiana) displays specific cytotoxic activity against colon cancer cells” (J Nat Prod, 2012).)
